Measurements from publication PMC7547831 (Acta Pharmaceutica Sinica. B, 2020).
Read-outs that look alike come from different tables or passages of the source.

Assays:
[1] = LHQW components in human plasma after repeated oral dosing; format: in vivo; settings: after repeated oral administration of LHQW capsule, semi-quantitative
ACE2 [2] = molecular target: T1, ACE2 (Homo sapiens, UniProt Q9BYF1); assay: Test of ACE2 inhibitory activity; format: biochemical
Outline: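 ACE2 inhibition was measured with a commercial inhibitor screening kit following the supplier's instructions. Each data point was run in duplicate and reported as the mean value. IC50 came from nonlinear curve fitting.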
Target sequence in this assay (Q9BYF1 18-805): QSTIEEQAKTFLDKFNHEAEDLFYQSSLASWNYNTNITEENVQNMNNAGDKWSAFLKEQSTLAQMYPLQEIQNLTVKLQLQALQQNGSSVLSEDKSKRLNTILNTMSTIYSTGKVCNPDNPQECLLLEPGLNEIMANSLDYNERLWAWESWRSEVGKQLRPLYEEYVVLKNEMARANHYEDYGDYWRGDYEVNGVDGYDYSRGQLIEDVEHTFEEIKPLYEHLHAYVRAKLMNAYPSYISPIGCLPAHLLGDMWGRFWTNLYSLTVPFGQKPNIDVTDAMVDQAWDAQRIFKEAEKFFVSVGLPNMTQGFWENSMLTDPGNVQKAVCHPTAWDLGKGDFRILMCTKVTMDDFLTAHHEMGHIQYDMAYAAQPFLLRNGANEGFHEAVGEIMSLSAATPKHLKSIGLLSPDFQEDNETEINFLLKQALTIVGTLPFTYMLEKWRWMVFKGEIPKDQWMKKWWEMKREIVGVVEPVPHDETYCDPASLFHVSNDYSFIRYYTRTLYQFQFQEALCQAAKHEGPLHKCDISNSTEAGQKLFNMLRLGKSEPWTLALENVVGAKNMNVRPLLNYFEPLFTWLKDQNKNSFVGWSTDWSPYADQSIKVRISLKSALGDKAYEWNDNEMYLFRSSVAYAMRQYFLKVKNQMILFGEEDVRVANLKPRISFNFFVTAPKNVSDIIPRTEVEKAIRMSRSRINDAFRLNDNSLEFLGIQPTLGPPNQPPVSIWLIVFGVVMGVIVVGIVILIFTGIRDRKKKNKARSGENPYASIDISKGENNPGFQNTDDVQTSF

ACE2 [3] = molecular target: T1, ACE2; assay: SPR analysis of affinity to ACE2 recombinant protein; format: binding; settings: for Rmax: SPR fit; for χ^2: SPR fit quality; for Kd: SPR, steady-state affinity model (1:1), 0.024 to 50 μmol/L
Target sequence in this assay (Q9BYF1 18-740): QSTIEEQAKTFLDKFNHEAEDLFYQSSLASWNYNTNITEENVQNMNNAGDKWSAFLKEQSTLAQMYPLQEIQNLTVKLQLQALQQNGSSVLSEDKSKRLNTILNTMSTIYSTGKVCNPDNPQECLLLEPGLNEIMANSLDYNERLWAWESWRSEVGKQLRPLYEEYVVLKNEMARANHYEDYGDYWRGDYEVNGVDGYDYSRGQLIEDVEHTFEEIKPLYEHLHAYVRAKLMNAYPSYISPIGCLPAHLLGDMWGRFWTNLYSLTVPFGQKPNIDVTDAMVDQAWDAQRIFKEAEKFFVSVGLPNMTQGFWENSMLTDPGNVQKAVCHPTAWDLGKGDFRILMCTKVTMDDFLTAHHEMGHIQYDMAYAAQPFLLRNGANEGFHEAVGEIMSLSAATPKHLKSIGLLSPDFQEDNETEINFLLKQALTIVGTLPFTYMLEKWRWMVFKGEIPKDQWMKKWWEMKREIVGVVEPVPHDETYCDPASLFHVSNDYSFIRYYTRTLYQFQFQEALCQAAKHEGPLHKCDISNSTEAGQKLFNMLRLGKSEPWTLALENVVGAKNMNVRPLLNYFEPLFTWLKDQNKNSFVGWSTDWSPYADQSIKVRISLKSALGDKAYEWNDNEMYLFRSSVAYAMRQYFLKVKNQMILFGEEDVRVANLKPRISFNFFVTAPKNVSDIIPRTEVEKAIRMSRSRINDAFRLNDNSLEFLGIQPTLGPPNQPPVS

ACE2 [4] = molecular target: T1, ACE2; assay: Comprehensive 2D ACE2 column/C18 column/TOFMS biochromatography screening; format: binding; settings: urine sample, LHQW extract or standard
Outline: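 Stationary phase: His-tagged recombinant human ACE2 immobilised on MPTS/GMBS-modified silica, confirmed by pronase digestion and anti-ACE2 immunoblot. First dimension was the ACE2 column (10 × 2.0 mm, 5 μm) in 10 mmol/L ammonium acetate at 0.2 mL/min. Retained fractions went by alternating 10-port valve loops to a C18 column (0.1% formic acid/acetonitrile gradient, 0.4 mL/min) and then TOFMS.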
Target sequence in this assay (Q9BYF1 18-740): as above

Molecule | Human in vivo exposure (in words) [1] | ACE2 inhibitory effect (in words) (ACE2 [2]; ACE2 Inhibitor Screening Kit) | Rmax (ACE2 [3]) [RU] | χ^2 (ACE2 [3]) | Retention on ACE2 biochromatography column (potential ACE2 binding) (ACE2 [4]) | further results
C=CC1CNC(=S)O1 (racemic) [(R,S)-goitrin] | higher human exposure | – | – | – | – | –
O=C1c2cccc(O)c2C(=O)c2c(O)cc(CO)cc21 [Aloe-emodin (216), Aloe-emodin] | – | no inhibitory effect | 16.120 | 7.720 | – | ACE2 binding ability by SPR (in words) (ACE2 [3]): could also exhibit ACE2 binding activity
N#C[C@H](O[C@@H]1O[C@H](CO[C@@H]2O[C@H](CO)[C@@H](O)[C@H](O)[C@H]2O)[C@@H](O)[C@H](O)[C@H]1O)c1ccccc1 [Amygdalin (33), Amygdalin] | – | – | 6.856 | 0.462 | potential ACE2 binding activity | –
Cc1cc(O[C@@H]2OC(CO)[C@@H](O)C(O)C2O)c2c(c1)C(=O)c1cc(O)cc(O)c1C2=O (stereo partly drawn) [Emodin 8-O-β-D-glucoside (195), Emodin 8-O-β-D-glucoside] | – | – | 16.930 | 3.190 | – | IC50 (ACE2 [2]; read-out: IC50 of ACE2 inhibition, ACE2 Inhibitor Screening Kit): 22.5 µM; ACE2 binding ability by SPR (in words) (ACE2 [3]): could also exhibit ACE2 binding activity; Kd (ACE2 [3]): 21.3 µM
C[C@@H]1O[C@@H](OC[C@H]2O[C@@H](OCCc3ccc(O)c(O)c3)[C@H](O)[C@@H](O)[C@@H]2OC(=O)/C=C/c2ccc(O)c(O)c2)[C@H](O)[C@H](O)[C@H]1O [Forsythoside A (128), Forsythoside A] | low in vivo exposure | have ACE2 inhibitory effects | 21.490 | 5.280 | potential ACE2 binding activity | Kd (ACE2 [3]): 15.8 µM
C[C@@H]1O[C@@H](OC[C@H]2O[C@@H](OCCc3ccc(O)c(O)c3)[C@H](O)[C@@H](OC(=O)/C=C/c3ccc(O)c(O)c3)[C@@H]2O)[C@H](O)[C@H](O)[C@H]1O [Forsythoside I (104), Forsythoside I] | low in vivo exposure | have ACE2 inhibitory effects | 19.020 | 1.910 | potential ACE2 binding activity | Kd (ACE2 [3]): 18.7 µM
CC1(C)[C@@H](O[C@H]2O[C@H](C(=O)O)[C@@H](O)[C@H](O)[C@H]2O[C@@H]2O[C@H](C(=O)O)[C@@H](O)[C@H](O)[C@H]2O)CC[C@]2(C)[C@H]3C(=O)C=C4[C@@H]5C[C@@](C)(C(=O)O)CC[C@]5(C)CC[C@@]4(C)[C@]3(C)CC[C@@H]12 [Glycyrrhizin (222), Glycyrrhizin] | high in vivo exposure concentrations | – | 9.614 | 0.321 | potential ACE2 binding activity | ACE2 inhibitory effect (in words) (ACE2 [2]; ACE2 Inhibitor Screening Kit, listed as Glycyrrhizin): poor inhibitory effect; ACE2 inhibitory effect (in words) (ACE2 [2]; ACE2 Inhibitor Screening Kit, listed as glycyrrhizin): did not show significant peptidase inhibitory effects
CC(C)C[C@H](N[C@@H](Cc1cncn1Cc1cc(Cl)cc(Cl)c1)C(=O)O)C(=O)O [MLN-4760, reference compound] | – | – | – | – | significant retention | IC50 (ACE2 [2]): 0.063 µM
O=C(/C=C/c1ccc(O)c(O)c1)O[C@@H]1C[C@@](O)(C(=O)O)C[C@@H](O)[C@@H]1O [Neochlorogenic acid (19), Neochlorogenic acid] | – | – | 6.894 | 1.260 | – | Kd (ACE2 [3]): 7.88 µM
COc1cc(O)c2c(c1)C(=O)c1cc(C)cc(O)c1C2=O [Physcion (230), Physcion] | – | – | 18.390 | 1.630 | – | ACE2 binding ability by SPR (in words) (ACE2 [3]): could also exhibit ACE2 binding activity
N#C[C@H](O[C@@H]1O[C@H](CO)[C@@H](O)[C@H](O)[C@H]1O)c1ccccc1 [Prunasin (37), Prunasin] | – | did not show significant peptidase inhibitory effects | 3.814 | 0.244 | potential ACE2 binding activity | –
O=c1c(O)c(-c2ccc(O)c(O)c2)oc2cc(O)cc(O)c12 [Quercetin (190), Quercetin] | – | – | 12.780 | 1.580 | – | ACE2 binding ability by SPR (in words) (ACE2 [3]): certain binding ability with ACE2
O=C(O)c1cc(O)c2c(c1)C(=O)c1cccc(O)c1C2=O [Rhein (226), Rhein] | – | best ACE2 inhibitory effect | 13.200 | 0.669 | potential ACE2 binding activity | Human in vivo exposure (in words) ([1]; listed as Rhein): high exposure in human serum; Human in vivo exposure (in words) ([1]; listed as rhein): relatively high; IC50 (ACE2 [2]): 18.3 µM
C[C@@H]1O[C@@H](OC[C@H]2O[C@@H](Oc3c(-c4ccc(O)c(O)c4)oc4cc(O)cc(O)c4c3=O)[C@H](O)[C@@H](O)[C@@H]2O)[C@H](O)[C@H](O)[C@H]1O [Rutin (124), Rutin] | – | – | 12.770 | 1.290 | potential ACE2 binding activity | ACE2 binding ability by SPR (in words) (ACE2 [3]): certain binding ability with ACE2
CN[C@@H](C)[C@H](O)c1ccccc1 [ephedrine] | higher human exposure | – | – | – | – | –
C[C@@H]1O[C@@H](OC[C@H]2O[C@@H](OCCc3ccc(O)c(O)c3)[C@H](O)[C@@H](O)[C@@H]2O)[C@H](O)[C@H](O)[C@H]1O [forsythoside E] | – | no ACE2 inhibitory activities | – | – | – | –
CN[C@@H](C)[C@@H](O)c1ccccc1 [pseudoephedrine] | higher human exposure | – | – | – | – | –
C[C@@H]1O[C@@H](Oc2c(-c3ccc(O)c(O)c3)oc3cc(O)cc(O)c3c2=O)[C@H](O)[C@H](O)[C@H]1O [quercitrin] | higher human exposure | – | – | – | – | –
OC[C@H]1O[C@@H](OCCc2ccc(O)cc2)[C@H](O)[C@@H](O)[C@@H]1O [salidroside] | higher human exposure | – | – | – | – | –
Forsythoside B [Forsythoside B (125)] | – | have ACE2 inhibitory effects | 10.620 | 0.328 | – | ACE2 binding ability by SPR (in words) (ACE2 [3]): low binding activity
forsythin | – | no ACE2 inhibitory activities | – | – | – | –
